# Laboratory results taken from ChEMBL document CHEMBL1130800, “Complexation of okadaic acid: a preliminary study” (1998).
# Assays:
# Format in all cases: functional
# [1] = species: Rattus norvegicus; assay: Decrease in tone in estrogen-primed rat uterus at 20 uM in Ca+2-free solution
# Outline: (§1)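 Uterine strips from estradiol benzoate-primed (100 μg Kg⁻¹ ip, 24 h) virgin female Wistar rats, 200-250 g, in Sund's PSS (Ca²⁺-free, Na⁺/Ca²⁺-free, or K⁺/Ca²⁺-free with KCl omitted), 32°C, 95% O₂/5% CO₂, 0.5 g resting force. One 20 μM application per strip. Isometric tension decline measured at 120 min, as % of the agent's maximal tension increase. Mean ± s.e.m.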
# [2] = species: Rattus norvegicus; assay: Decrease in tone in estrogen-primed rat uterus at 20 uM in [Ca2+] free K+free solution; outline: as §1
# [3] = species: Rattus norvegicus; assay: Decrease in tone in estrogen-primed rat uterus at 20 uM in [Ca2+] free Na+free solution; outline: as §1
# [4] = species: Rattus norvegicus; assay: Duration of plateau(min) in estrogen-primed rat uterus at 20 uM in Ca+2-free solution
# Outline: (§2)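 Estrus-confirmed, oestrogen-primed rat uterine longitudinal strips in Ca²⁺-free, Na⁺/Ca²⁺-free or K⁺/Ca²⁺-free Sund's PSS at 32°C, gassed 95% O₂/5% CO₂. Strips equilibrated 45 min, then given repeated ACh 1 mM until responses were reproducible. A single 20 μM dose per strip. Contraction plateau duration (min) taken from isometric recordings. Mean ± s.e.m.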
# [5] = species: Rattus norvegicus; assay: Duration of plateau(min) in estrogen-primed rat uterus at 20 uM in [Ca2+] free K+free solution; outline: as §2
# [6] = species: Rattus norvegicus; assay: Duration of plateau(min) in estrogen-primed rat uterus at 20 uM in [Ca2+] free Na+free solution; outline: as §2
# [7] = species: Rattus norvegicus; assay: Emax value in estrogen-primed rat uterus at 20 uM in [Ca2+] free Na+free solution
# Outline: (§3)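 Strips from oestrogen-primed Wistar rat uterus, 0.5 g resting force, in Sund's PSS variants (Ca²⁺-free; Na⁺- and Ca²⁺-free; K⁺- and Ca²⁺-free) at 32°C. A single 20 μM addition per strip. Maximal isometric contraction expressed as % of the maximal tension evoked by ACh 1 mM in the same strip. Mean ± s.e.m.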
# [8] = species: Rattus norvegicus; assay: Emax value in estrogen-primed rat uterus at 20 uM in Ca+2-free solution; outline: as §3
# [9] = species: Rattus norvegicus; assay: Emax value in estrogen-primed rat uterus at 20 uM in Ca+2-free K+free solution; outline: as §3
# [10] = species: Rattus norvegicus; assay: Time to peak tension(min) in estrogen-primed rat uterus at 20 uM in Ca+2-free solution
# Outline: (§4)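 Isometric recording at 32°C of uterine strips from estrogen-primed (100 μg Kg⁻¹ ip estradiol benzoate, 24 h prior) female Wistar rats, in Ca²⁺-free, Na⁺/Ca²⁺-free or K⁺/Ca²⁺-free Sund's PSS. Each strip received one 20 μM application. Time to peak tension (min) measured from the onset of the tension increase. Mean ± s.e.m.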
# [11] = species: Rattus norvegicus; assay: Time to peak tension(min) in estrogen-primed rat uterus at 20 uM in [Ca2+] free K+free solution; outline: as §4
# [12] = species: Rattus norvegicus; assay: Time to peak tension(min) in estrogen-primed rat uterus at 20 uM in [Ca2+] free Na+free solution; outline: as §4
smiles,measurement,setting,value
C=C1[C@@H](O)[C@@H]2O[C@@]3(CCC2O[C@@H]1[C@@H](O)C[C@H](C)C1O[C@@]2(CCCCO2)CC[C@H]1C)CC[C@H](/C=C/[C@@H](C)[C@@H]1CC(C)=C[C@@]2(O[C@H](C[C@@](C)(O)C(=O)O)CC[C@H]2O)O1)O3 (some centres undefined),Decrease in tone,[1],92.8
same,Decrease in tone,[2],98
same,Decrease in tone,[3],93.3
same,Duration of plateau,[4],3.7 min
same,Duration of plateau,[5],2.9 min
same,Duration of plateau,[6],4.2 min
same,Emax,[7],186.5
same,Emax,[8],101.7
same,Emax,[9],135.2
same,Time to peak tension,[10],23 min
same,Time to peak tension,[11],20.7 min
same,Time to peak tension,[12],30.3 min
C=C1[C@@H](O)[C@@H]2O[C@]3(CC[C@H](/C=C/[C@@H](C)[C@@H]4CC(C)=C[C@@]5(O[C@H](C[C@@](C)(O)C(=O)O)CC[C@H]5O)O4)O3)CC[C@H]2O[C@@H]1[C@@H](O)C[C@H](C)[C@H]1O[C@@]2(CCCCO2)CC[C@H]1C [OKADAIC ACID],Decrease in tone,[1],85.7
same,Decrease in tone,[2],58.1
same,Decrease in tone,[3],94.8
same,Duration of plateau,[4],2.1 min
same,Duration of plateau,[5],12.8 min
same,Duration of plateau,[6],3.8 min
same,Emax,[7],150.8
same,Emax,[8],107.9
same,Emax,[9],6.2
same,Time to peak tension,[10],27.2 min
same,Time to peak tension,[11],28.5 min
same,Time to peak tension,[12],25.1 min
